Measurements from ChEMBL document CHEMBL1143161, “Non-charged thiamine analogs as inhibitors of enzyme transketolase” (Bioorg Med Chem Lett, 2008).

Tests used:
[1] = system: Cc1ncc(Cc2c(C)c(CCO)nn2C)c(N)n1; experiment: (§1) Ratio of kcat to Km for thiamine […]
In short: (§2)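 Enzymatic TPPK assay with kcat/Km derived, run in triplicate. The value is the average, with data within 2-fold of the mean.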

[2] = system: Cc1ncc(C[n+]2csc(CCO)c2C)c(N)n1; experiment: as §1; in short: as §2
[3] = system: CC(=O)Nc1ncc(Cc2csc(CCO)c2C)c(N)n1; experiment: as §1; in short: as §2
[4] = system: Cc1ncc(Cc2csc(CCO)c2C)c(N)n1; experiment: as §1; in short: as §2
[5] = system: Cc1c(Cc2cnc(-c3ccccc3)nc2N)csc1CCO; experiment: as §1; in short: as §2
[6] = system: Cc1c(Cc2cnc(C(F)(F)F)nc2N)csc1CCO; experiment: as §1; in short: as §2
Cc1c(Cc2cncnc2N)csc1CCO = experiment: as §1; in short: as §2
[7] = system: Cc1ncc(Cn2c(C)c(CCO)sc2=O)c(N)n1; experiment: as §1; in short: as §2
[8] = system: Cc1c(Cc2cnc(C3CC3)nc2N)csc1CCO; experiment: as §1; in short: as §2
[9] = system: Cc1c(Cc2cnc(C(C)C)nc2N)csc1CCO; experiment: as §1; in short: as §2

In the case of “Thiamine pyrophosphokinase 1 (Homo sapiens), Q9H3S4”, the kcat/Km [1] is reported as 1.9 10^-5/nM/s, the kcat/Km [2] is reported as 1.2 10^-5/nM/s and the kcat/Km [3] is reported as 1.1 10^-6/nM/s. The kcat/Km [4] was 3.4 10^-5/nM/s, the kcat/Km [5] was 1 10^-6/nM/s and the kcat/Km [6] was 8.5 10^-4/nM/s. The kcat/Km (Cc1c(Cc2cncnc2N)csc1CCO) was 1.2 10^-5/nM/s, the kcat/Km [7] was 1 10^-5/nM/s and the kcat/Km [8] was 2.7 10^-5/nM/s. For the same substance, the kcat/Km [9] was 2.4 10^-5/nM/s.
